Results taken from PMC7394305 (Journal for Immunotherapy of Cancer, 2020).
Where two headings read alike, the source gives them in different places.

Experiments:
CD8+ T cells = test: T cell IFNγ secretion assay; format: cell-based, mouse; details: for EC50: Mus musculus, T-cell
MCA205 tumors = MCA205 tumors in immunodeficient NSG mice; format: in vivo, mouse; details: AZD4635 and anti-PD-L1 (D265A)
Method in brief: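 NSG mice got MCA205 cells sc (1×10^6 in PBS, right flank), with randomisation at 50–90 mm3. Treatment was oral test compound nanosuspension plus anti-PD-L1 (mIgG1 D265A, ip 10 mg/kg twice weekly). Tumor volume was measured twice weekly.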

MC38-OVA tumors [1] = test: MC38-OVA syngeneic tumor model; format: in vivo, mouse
Method in brief: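 C57BL/6 mice bore sc MC38-OVA (5×10^5 cells in PBS) and were randomised at 80–100 mm3. Anti-CD8 or rat IgG2b isotype was injected every 3 days. Mice also got oral test compound 50 mg/kg twice daily plus anti-PD-L1 10 mg/kg ip twice weekly. Tumor volume was tracked twice weekly.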

MC38 tumors [2] = test: Gene expression analysis of MC38 tumors; format: in vivo, mouse; details: 14 days treatment
Method in brief: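 Mice bearing sc MC38 tumors were treated with test compound for 14 days. Tumor gene expression was profiled with the NanoString Mouse PanCancer Immune Profiling Panel.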

MC38 tumors [3] = test: Tumor immunophenotyping flow cytometry of MC38 tumors; format: in vivo, mouse
MC38-OVA tumors [4] = test: Ex vivo stimulation cytokine flow cytometry of MC38-OVA tumors; format: in vivo, mouse; details: for IFN-γ, TNF-α, IL-2, granzyme B and CD107a on CD8+ T cells: PMA/ionomycin ex vivo stimulation
Method in brief: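 Dissociated MC38-OVA tumor cells were plated at 2–4e5 live cells/well in complete T cell medium. […] CD8+ T and NK cell cytokines and CD107a were then read by flow cytometry.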

tumor draining LN cells = test: ELISpot assay of tumor draining lymph node cells; format: in vivo, mouse; details: combination with anti-PD-L1; MC38-OVA tumor-bearing mice
CD103+ DC [5] = test: CD103+ DC mouse bone marrow differentiation cultures; format: cell-based
CD103+ DC [6] = test: Pinocytosis assay; format: cell-based, mouse
Method in brief: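 1e6 iDCs were incubated with Alexa 488–ovalbumin (50 µg/mL final) in complete T cell medium for 30 min at 37°C, with 4°C as negative control. Cells were washed twice in ice-cold DPBS, kept chilled and analysed by flow cytometry.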

CD103+ DC [7] = test: Analysis of antigen presentation; format: cell-based, mouse
OT-1 CD8+ T cells [8] = test: CD103+ DC co-culture with OT-1 CD8+ T cells; format: cell-based, mouse
OT-1 CD8+ T cells [9] = test: Ex vivo CD103+ DC isolation and OT-I T cell co-culture; format: in vivo, mouse; details: CD103+ DC from TdLN of MC38-OVA mice
monocyte-derived DCs = test: Antigen-specific priming of HLA-A*0201 Melan-A CD8+ T cells; format: cell-based, human
F4/80+ macrophages = test: Mouse macrophage assay; format: cell-based; details: 10 µM NECA
[10] = whole ovalbumin protein, AZD4635+NECA
[11] = AZD4635 + NECA, dead MC38-OVA tumor cells
[12] = 5 μM NECA, dead MC38-OVA tumor cells
[13] = DC differentiated with 5 µM NECA, loaded with SIINFEKL peptide

Cc1cc(-c2nnc(N)nc2-c2ccc(F)cc2)cc(Cl)n1 [AZD4635]
EC50 (CD8+ T cells; read-out: EC50 restoration of IFN-γ secretion, 0.1 µM NECA): 53 nM
EC50 (CD8+ T cells; read-out: EC50 restoration of IFN-γ secretion, 1 µM NECA): 598 nM
restoration of IFN-γ secretion (CD8+ T cells; in presence of NECA): back to baseline levels
antitumor activity in immunodeficient mice (MCA205 tumors): completely abrogated
tumor efficacy of combination (MC38-OVA tumors [1]; AZD4635 50 mg/kg twice daily with αPD-L1 10 mg/kg): appreciable beneficial combination effect
antitumor activity after depletion of CD8 T cells (MC38-OVA tumors [1]; AZD4635+PD-L1 treatments, antimouse CD8 antibody): completely abrogated
expression of genes associated with immune activation relative to vehicle (MC38 tumors [2]): upregulated expression
MHCII and CD86 expression on CD11c+ DCs and F4/80+ macrophages (MC38 tumors [3]; 14 days, single agent): increased expression
intratumoral frequencies of DCs and macrophages (MC38 tumors [3]; 14 days, single agent): did not increase
frequency of infiltrating CD8+ cytotoxic lymphocytes compared with vehicle (MC38 tumors [3]; in combination with anti-PD-L1): significantly increased
NK cell IFN-γ production (MC38-OVA tumors [4]; combination with anti-PD-L1): minimal increase
NK cell TNF-α production and CD107a expression (MC38-OVA tumors [4]; combination with anti-PD-L1): strong increase
IFN-γ, TNF-α, IL-2, granzyme B and CD107a on CD8+ T cells (MC38-OVA tumors [4]; combination with anti-PD-L1): most significantly increased
IFN-γ, TNF-α, IL-2, granzyme B and CD107a on CD8+ T cells (MC38-OVA tumors [4]; single agent): all enhanced
IFN-γ response to OVA and p15E peptides (tumor draining LN cells): Strong activation of IFN-γ
differentiation into CD103+ DC (CD103+ DC [5]; 3 µM AZD4635 then NECA): able to differentiate into CD103^+ DC efficiently
rescue of fluorescent OVA uptake (CD103+ DC [6]; AZD4635 3 µM with NECA): almost to levels in untreated control
rescue of antigen presentation compared with NECA treatment (CD103+ DC [7]; SIINFEKL pulsed cultures, AZD4635 3 µM + NECA): twofold
antigen presentation level versus untreated CD103+ DCs (CD103+ DC [7]; [10]): restored to a level comparable to untreated
increase of antigen presentation compared with NECA (CD103+ DC [7]; [10]): nearly fivefold
restoration of CD107a and IFN-γ (OT-1 CD8+ T cells [8]; AZD4635 + NECA, SIINFEKL peptide): comparable to untreated cells
CD107a response relative to responses elicited by untreated cells (OT-1 CD8+ T cells [8]; [11]): 87%
IFN-γ response compared with untreated cells (OT-1 CD8+ T cells [8]; [11]): not statistically different
proliferation of OT-1 CD8+ T cells (OT-1 CD8+ T cells [9]; anti-PD-L1+AZD4635 combination): 53%
proliferation of OT-1 CD8+ T cells (OT-1 CD8+ T cells [9]; single agent, vehicle 5.8%): 28%
Melan-A26-35 tetramer positive CD8+ T cells (monocyte-derived DCs; 5 µM NECA, AZD4635 3 µM where given, tabulated, 4 donors, no NECA 32%): 16%

CCNC(=O)[C@H]1O[C@@H](n2cnc3c(N)ncnc32)[C@H](O)[C@@H]1O [NECA, 5′-(N-ethylcarboxamido) adenosine]
suppression of IFN-γ secretion (CD8+ T cells; 1 µM NECA, CD3/CD28 beads): 80%
suppression of MHCII expression relative to DMSO-treated controls (F4/80+ macrophages): > 90%
CD103+ cells (CD103+ DC [5]; 5 µM NECA, untreated 80%): 57%
reduction of fluorescent OVA uptake (CD103+ DC [6]; NECA 5 µM): ~50%
antigen presentation compared with untreated CD103+ DC (CD103+ DC [7]; SIINFEKL pulsed cultures, NECA 5 µM): less than a third
antigen presentation compared with untreated cells (CD103+ DC [7]; whole ovalbumin protein, NECA 5 µM): a log-fold reduced
reduction of CD107a response (OT-1 CD8+ T cells [8]; [12]): 75%
reduction of IFN-γ response (OT-1 CD8+ T cells [8]; [12]): 75%
reduction of CD107a expression by OT-1 CD8+ T cells (OT-1 CD8+ T cells [8]; [13]): 72%
reduction of IFN-γ secretion by OT-1 CD8+ T cells (OT-1 CD8+ T cells [8]; [13]): 60%
Melan-A26-35 tetramer positive CD8+ T cells (monocyte-derived DCs): 2.5%
reduction of cross-priming function of DCs (monocyte-derived DCs; 5 µM NECA): greater than 90%
